Experimental findings from ChEMBL document CHEMBL1122973, “Synthesis and platelet aggregation inhibitory activity of 4,5-bis(substituted)-1,2,3-thiadiazoles” (J Med Chem, 1985) are described below.

Values after ≈ are worked out from the molar mass of the structure shown.

Holding throughout (assay type): functional
The species named for experiment [1] is Homo sapiens. Briefly: Potency relative to flurbiprofen in inhibiting collagen-induced platelet aggregation in human platelet-rich plasma (PRP). Summed up:
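Ratio of activity to flurbiprofen, the internal standard run alongside each day. The IC50 was approximate, from 1/2 log concentration intervals, for collagen-induced aggregation in human PRP. PRP came from citrated blood (200g, 10 min, 10 °C), with platelets adjusted to 3×10^5/mm³ using autologous PPP (2000g, 10 min, 10 °C).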

For experiment [2], the species on record is Homo sapiens. Briefly: In vitro inhibition of collagen-induced platelet aggregation in human platelet-rich plasma (PRP). A digest of the protocol:
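Citrated human blood spun at 200g, 10 min, 10 °C to give PRP. A further spin at 2000g, 10 min, 10 °C gave PPP, used to adjust the platelet count to 3×10^5/mm³. Collagen triggered aggregation. Approximate IC50 was read from 1/2 log steps of drug concentration. Flurbiprofen served as internal standard for day-to-day variation in platelet sensitivity.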

The species entered for experiment [3] is Homo sapiens. Briefly: Percent inhibition of collagen-induced Platelet aggregation in human platelet-rich plasma (PRP) at a concentration of 0.001 ug/mL.
For experiment [4], the species on record is Homo sapiens. Briefly: Percent inhibition of collagen-induced Platelet aggregation in human platelet-rich plasma (PRP) at a concentration of 0.032 ug/mL.
The species named for experiment [5] is Homo sapiens. Briefly: Percent inhibition of collagen-induced Platelet aggregation in human platelet-rich plasma (PRP) at a concentration of 0.01 ug/mL.

In general, IC50 refers to the concentration that inhibits the measured activity by half. Low values mean higher potency, high ones lower potency. In the case of `CN(C)c1ccc(-c2nnsc2-c2ccc(N(C)C)cc2)cc1`, in experiment [1], the Relative potency amounted to 10. Also, the IC50 in experiment [2] is 0.01 µg/mL (≈ 0.0308 µM).

Turning to `c1ccc(-c2csnn2)cc1`, the Relative potency in experiment [1] came to 0.03. Further, the IC50 in experiment [2] is 3.2 µg/mL (≈ 19.7 µM).

Molecule `CC(=O)Oc1ccccc1C(=O)O` [ASPIRIN] registered a Relative potency in experiment [1] of 0.01.

In experiment [1], `c1ccc(-c2nnsc2-c2ccc3c(c2)OCO3)cc1` came in with a Relative potency of 0.03. The IC50 in experiment [2] was 3.2 µg/mL (≈ 11.3 µM).

`CCNc1ccc(-c2nnsc2-c2ccc(NCC)cc2)cc1`: the Relative potency in experiment [1] is on record as 0.03. Moreover, in experiment [2], the IC50 stood at 3.2 µg/mL (≈ 9.86 µM).

Turning to `c1ccc(-c2cnns2)cc1`, the Relative potency in experiment [1] is 0.03. The molecule further registered an IC50 in experiment [2] of 3.2 µg/mL (≈ 19.7 µM).

For the molecule `COc1ccc(-c2snnc2-c2ccc(OC)cc2OC)cc1`, the Relative potency in experiment [1] is 3.1. Also, the midpoint of inhibition in experiment [2], the IC50, lay at 0.032 µg/mL (≈ 0.0974 µM).

Broadly, the inhibition is the percentage by which the read-out fell short of the control. The low end stands for a response near the control, the high end for a response far below the control. Consider `COc1ccc(-c2snnc2-c2ccccc2)cc1`, for which, in experiment [1], the Relative potency was found to be 31.3. Besides, the inhibition at 0.001 µg/mL in experiment [3] was found to be 32.4%. Further, in experiment [4], 0.032 µg/mL produced 50% inhibition. This molecule also returned an inhibition at 0.01 µg/mL in experiment [5] of 56.8%. In experiment [2], this molecule displayed an IC50 of 0.003 µg/mL (≈ 0.0112 µM).

As for `Cl.Cl.Nc1ccc(-c2nnsc2-c2ccc(N)cc2)cc1`, the Relative potency in experiment [1] came to 0.03. In addition, in experiment [2], the IC50 amounted to 3.2 µg/mL.

With `COc1ccc(-c2nnsc2-c2cccs2)cc1`, in experiment [1], the Relative potency worked out at 0.1. In experiment [2], this molecule showed a concentration for half-maximal inhibition (IC50) of 1 µg/mL (≈ 3.64 µM).

Molecule `COc1ccc(-c2nnsc2-c2ccccc2)cc1` gave a Relative potency in experiment [1] of 10. In addition, it took 0.01 µg/mL (≈ 0.0373 µM) to reach half-maximal inhibition in experiment [2] (IC50).

In experiment [1], `COc1ccc(-c2snnc2-c2ccc(SC)cc2)cc1` gave a Relative potency of 3.1. This molecule also had an IC50 in experiment [2] of 0.032 µg/mL (≈ 0.102 µM).

In turn, `Oc1ccc(-c2nnsc2-c2ccc(O)cc2)cc1` gave a Relative potency in experiment [1] of 0.03. For the same molecule, the half-maximal inhibitory concentration (IC50) in experiment [2] was 3.2 µg/mL (≈ 11.8 µM).

Consider `c1ccc(-c2nnsc2-c2ccccc2)cc1`, for which, in experiment [1], the Relative potency was 0.03. Also, the IC50 in experiment [2] was found to be 3.2 µg/mL (≈ 13.4 µM).

In experiment [1], `c1csc(-c2nnsc2-c2cccs2)c1` returned a Relative potency of 0.03. Besides, the IC50 in experiment [2] was determined as 3.2 µg/mL (≈ 12.8 µM).

For `COc1ccc(-c2nnsc2-c2ccc(OC)cc2)cc1`, the Relative potency in experiment [1] stood at 100. The inhibition at 0.001 µg/mL in experiment [3] stood at 32.4%. This molecule returned an inhibition at 0.032 µg/mL in experiment [4] of 55.4%. In addition, testing at 0.01 µg/mL in experiment [5] gave an inhibition of 90%. The molecule also had a 50% inhibitory concentration (IC50) in experiment [2] of 0.001 µg/mL (≈ 0.00335 µM).

Molecule `COc1ccc(-c2snnc2-c2ccco2)cc1` displayed a Relative potency in experiment [1] of 3.1. Moreover, the half-inhibitory concentration (IC50) in experiment [2] turned out to be 0.032 µg/mL (≈ 0.124 µM).

In experiment [1], `COc1ccc(-c2csnn2)cc1` gave a Relative potency of 0.03. Also, in experiment [2], half-maximal inhibition (IC50) required 3.2 µg/mL (≈ 16.6 µM).
